pIC50, pKd: −log10 of the molar value. Calls of active or inactive are those of the source. The calls are words filed in the database; no cut-off is given here.
Experiments:
[1] = Toxicity in mouse assessed as coma at 100 mg/kg, po measured after 45 mins; type: organism-based; details: in vivo, 0.75 h
Method in brief: (§1)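 Acute oral toxicity per OECD 423. Mice were fasted 4 h, given a single 100 mg/kg oral dose, and observed for 45 min for signs of acute toxicity, compared with untreated controls.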

[2] = Toxicity in mouse assessed as effect on eye colour at 100 mg/kg, po measured after 45 mins; type: organism-based; details: in vivo, 0.75 h; method in brief: as §1
[3] = tested on: Plasmodium falciparum; assay: Antimalarial activity against chloroquine resistant trophozoites-stage Plasmodium falciparum INDO infected in human erythrocytes assessed as inhibition of parasite growth incubated for 12 hrs; type: functional, organism-based; details: Erythrocyte
Method in brief: (§2)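 PfINDO cultures were staged at 0–6 h (rings), 18–22 h (trophozoites), 30–34 h (early schizonts) and 40–44 h (late schizonts) post-invasion. Each was exposed to varying concentrations for 12 h, washed free of compound by centrifugation, and grown 48 h in drug-free medium. IC50 came from growth curves, with untreated culture as 100% and chloroquine-treated culture as 0% growth.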

[4] = Toxicity in mouse assessed as appetite loss at 100 mg/kg, po measured after 45 mins; type: organism-based; details: in vivo, 0.75 h; method in brief: as §1
[5] = Binding affinity to Plasmodium falciparum GAP50 assessed as equilibrium dissociation constant by SPR analysis
Method in brief: (§3)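 GAP50 at 50 μg ml−1 in 10 mM acetate pH 4.5 was amine-coupled (EDC/NHS) onto a CM5 chip. Analytes at several concentrations in 5% DMSO/1× PBS; association 60 s, dissociation 120 s, flow 30 μl min−1. Regeneration with 10 mM glycine pH 3.0 for 30 s. Sensorgrams fitted to a 1:1 Langmuir model giving ka, kd and KD.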

[6] = tested on: Plasmodium falciparum; assay: Antiplasmodial activity against chloroquine resistant ring-stage Plasmodium falciparum INDO infected in human erythrocytes assessed as inhibition of parasite growth incubated for 12 hrs; type: functional, organism-based; details: Erythrocyte; method in brief: as §2
[7] = Cytotoxicity against human Huh-7 cells assessed as reduction in cell viability incubated for 24 hrs by MTT assay; type: toxicity, cell-based
[8] = tested on: Plasmodium falciparum; assay: Binding affinity to Plasmodium falciparum GAP50 assessed as association constant by SPR analysis
Method in brief: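 SPR: GAP50 at 50 μg/ml in 10 mM acetate pH 4.5 was immobilised on a CM5 chip by EDC/NHS coupling. Analytes were run in 5% DMSO/PBS at 30 μl/min, with 60 s association and 120 s dissociation. The chip was regenerated with 10 mM glycine pH 3.0 for 30 s. Fits used a 1:1 Langmuir model.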

[9] = Toxicity in mouse assessed as change in temperature at 100 mg/kg, po measured after 45 mins; type: organism-based; details: in vivo, 0.75 h; method in brief: as §1
[10] = tested on: Plasmodium falciparum; assay: Antiplasmodial activity against chloroquine resistant Plasmodium falciparum INDO infected in human erythrocytes assessed as inhibition of parasite growth at 100 uM incubated for 72 hrs by SYBR green I staining based fluorescence plate reader analysis relative to control; type: functional; details: Erythrocyte
Method in brief: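 Single-concentration screen at 100 μM against PfINDO, triplicate wells, 72 h. Final DMSO was 0.4%. Growth was read by SYBR Green I lysis (excitation 485, emission 530 nm) and expressed relative to untreated culture, taken as 100% growth.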

[11] = Toxicity in mouse assessed as diarrhea at 100 mg/kg, po measured after 45 mins; type: organism-based; details: in vivo, 0.75 h; method in brief: as §1
[12] = Toxicity in mouse assessed as effect on water intake at 100 mg/kg, po measured after 45 mins; type: organism-based; details: in vivo, 0.75 h; method in brief: as §1
[13] = Toxicity in mouse assessed as sedation at 100 mg/kg, po measured after 45 mins; type: organism-based; details: in vivo, 0.75 h; method in brief: as §1
[14] = Toxicity in mouse assessed as lacrimation at 100 mg/kg, po measured after 45 mins; type: organism-based; details: in vivo, 0.75 h; method in brief: as §1
[15] = tested on: Plasmodium falciparum; assay: Antiplasmodial activity against artemisinin-resistant early ring stage Plasmodium falciparum Cam3.1R539T infected in human erythrocytes assessed as reduction in parasite growth at 10 times IC50 concentration preincubated for 6 hrs followed by media replacement without compound for 66 hrs and measured after 72 hrs by Giemsa-staining based analysis; type: functional, organism-based; details: Erythrocyte
Method in brief: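 Ring-stage survival assay. PfCam3.1R539T or PfINDO rings (0–3 h post-invasion), 1% parasitemia, 2% haematocrit, were exposed to 10× IC50 for 6 h. Compound was removed by three PBS washes, then cultures were grown 66 h in fresh medium. At 72 h, stage progression was assessed on Giemsa smears and revival by SYBR Green I lysis. Triplicate biological samples.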

[16] = Toxicity in mouse assessed as change in body weight at 100 mg/kg, po measured after 45 mins; type: organism-based; details: in vivo, 0.75 h; method in brief: as §1
[17] = tested on: Plasmodium falciparum; assay: Antiplasmodial activity against chloroquine resistant Plasmodium falciparum INDO trophozoites infected in human erythrocytes assessed as increase in reactive oxygen species level at 2 times IC50 concentration incubated for 8 hrs by H2DCFDA staining based fluorescence analysis; type: functional, organism-based; details: Erythrocyte
Method in brief: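 PfINDO trophozoites (24–28 h post-invasion), 2% parasitemia, 2% haematocrit, were loaded with CM-H2DCFDA (5 μM, 30 min) and washed with PBS. They were then treated at 2× IC50 for 8 h, and DCF fluorescence was read at 530 nm. Controls were 100 μM H2O2 (positive) and 0.4% DMSO (negative). Triplicate biological samples.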

[18] = tested on: Plasmodium falciparum; assay: Antiplasmodial activity against chloroquine sensitive Plasmodium falciparum 3D7 infected in human erythrocytes assessed as inhibition of parasite growth at 100 uM incubated for 72 hrs by SYBR green I staining based fluorescence plate reader analysis relative to control; type: functional; details: 3D7, Erythrocyte
Method in brief: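 Pf3D7 grown in O+ human erythrocytes at 4% haematocrit, Albumax (0.05%)-RPMI, 37 °C, 5% O2/5% CO2/90% N2, sorbitol-synchronised at ring stage. Single-point screen at 100 μM, final DMSO 0.4%, triplicate wells, 72 h. Read-out by SYBR Green I lysis buffer (Tris pH 7.5, EDTA, saponin, Triton X-100), 1 h dark at 37 °C, ex 485/em 530 nm. Growth expressed relative to untreated culture.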

[19] = tested on: Plasmodium berghei; assay: Antimalarial activity against Plasmodium berghei ANKA infected in mouse model of malaria assessed as reduction in parasite infection by measuring median survival at 100 mg/kg, po; type: functional
[20] = Selectivity index, ratio of CC50 for human Huh-7 cells to IC50 for antiplasmodial activity against chloroquine resistant Plasmodium falciparum INDO infected in human erythrocytes; type: toxicity, cell-based; details: read-out: Ratio CC50/IC50
Method in brief: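 Selectivity index = CC50 / PfINDO IC50. CC50 came from MTT assays: 10^4 HEK293 or HUH7 cells per well, seeded overnight and exposed to 0–100 μM for 24 h, then MTT for 4 h at 37 °C with formazan dissolved in DMSO and read at A570. Controls were 0.8% DMSO (full growth) and 10% DMSO (zero growth).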

[21] = tested on: Plasmodium falciparum; assay: Antimalarial activity against chloroquine resistant early schizont Plasmodium falciparum INDO infected in human erythrocytes assessed as inhibition of parasite growth incubated for 12 hrs; type: functional, organism-based; details: Erythrocyte; method in brief: as §2
[22] = Binding affinity to Plasmodium falciparum GAP50 assessed as dissociation constant by SPR analysis; method in brief: as §3
[23] = Resistance index, ratio of IC50 of chloroquine resistant Plasmodium falciparum INDO to chloroquine sensitive Plasmodium falciparum 3D7; type: functional
Method in brief: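 Resistance index = IC50 against PfINDO / IC50 against Pf3D7. Both IC50s came from 72 h SYBR Green I assays.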

Compound	Activity [1]	Activity [2]	pIC50 [3]	Activity [4]	pKd [5]	pIC50 [6]	CC50 at 24 h [7] [nM]	Ka [8] [M⁻¹ s⁻¹]	Activity [9]	inhibition at 100 µM [10] [%]	Activity [11]	Activity [12]	Activity [13]	Activity [14]	Activity [15]	Activity [16]	Activity [17]	inhibition at 100 µM [18] [%]	Survival [19] [days]	selectivity ratio [20]	further results
O=C(Cn1nnc(-c2cccc([N+](=O)[O-])c2)n1)N1CCN(c2ccnc3cc(Cl)ccc23)CC1	Non-Toxic	Non-Toxic	5.57	Non-Toxic	> 4.00	5.12	400000	1920	Non-Toxic	> 50	Non-Toxic	Non-Toxic	Non-Toxic	Non-Toxic	Active	Non-Toxic	Active	> 50	22	223	pIC50 [21]: 5.67; Kd [22]: 0.006 s⁻¹; Ratio IC50 [23]: 0.8
Clc1ccc2c(N3CCN(CCCn4nnc(-c5ccc(Br)cc5)n4)CC3)ccnc2c1	Non-Toxic	Non-Toxic	5.67	Non-Toxic	> 4.00	5.64	288000	2610	Non-Toxic	> 50	Non-Toxic	Non-Toxic	Non-Toxic	Non-Toxic	inactive	Non-Toxic	Active	> 50	28	128	pIC50 [21]: 5.55; Kd [22]: 0.191 s⁻¹; Ratio IC50 [23]: 1.21

From ChEMBL document CHEMBL5335820, “Novel quinolinepiperazinyl-aryltetrazoles targeting the blood stage of Plasmodium falciparum” (RSC Med Chem, 2024)
